Data reported in ChEMBL document CHEMBL1140318, “Potent androgen antagonists based on carborane as a hydrophobic core structure” (J Med Chem, 2005).

target: Androgen receptor (Homo sapiens) (UniProt P10275); assay: Percent displacement of [3H]DHT binding to human androgen receptor expressed in Escherichia coli strain HB-101 at 10 uM
Procedure, shortened: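 GST-hAR ligand-binding domain expressed in E. coli HB-101 (1 mM IPTG, 27 °C, 4.5 h); crude sonicate diluted to 0.3-0.5 mg/mL protein (20 mM Tris-HCl pH 8.0, 0.3 M KCl, 1 mM EDTA). Incubated 15 h at 4 °C in dark with 4 nM [3H]DHT and 1 μM triamcinolone acetonide (final). Nonspecific binding measured with 200-fold unlabeled DHT. Dextran/γ-globulin-charcoal separation, supernatant scintillation-counted.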

Chain of UniProt P10275 (P10275 whole entry, the tested form may be a part): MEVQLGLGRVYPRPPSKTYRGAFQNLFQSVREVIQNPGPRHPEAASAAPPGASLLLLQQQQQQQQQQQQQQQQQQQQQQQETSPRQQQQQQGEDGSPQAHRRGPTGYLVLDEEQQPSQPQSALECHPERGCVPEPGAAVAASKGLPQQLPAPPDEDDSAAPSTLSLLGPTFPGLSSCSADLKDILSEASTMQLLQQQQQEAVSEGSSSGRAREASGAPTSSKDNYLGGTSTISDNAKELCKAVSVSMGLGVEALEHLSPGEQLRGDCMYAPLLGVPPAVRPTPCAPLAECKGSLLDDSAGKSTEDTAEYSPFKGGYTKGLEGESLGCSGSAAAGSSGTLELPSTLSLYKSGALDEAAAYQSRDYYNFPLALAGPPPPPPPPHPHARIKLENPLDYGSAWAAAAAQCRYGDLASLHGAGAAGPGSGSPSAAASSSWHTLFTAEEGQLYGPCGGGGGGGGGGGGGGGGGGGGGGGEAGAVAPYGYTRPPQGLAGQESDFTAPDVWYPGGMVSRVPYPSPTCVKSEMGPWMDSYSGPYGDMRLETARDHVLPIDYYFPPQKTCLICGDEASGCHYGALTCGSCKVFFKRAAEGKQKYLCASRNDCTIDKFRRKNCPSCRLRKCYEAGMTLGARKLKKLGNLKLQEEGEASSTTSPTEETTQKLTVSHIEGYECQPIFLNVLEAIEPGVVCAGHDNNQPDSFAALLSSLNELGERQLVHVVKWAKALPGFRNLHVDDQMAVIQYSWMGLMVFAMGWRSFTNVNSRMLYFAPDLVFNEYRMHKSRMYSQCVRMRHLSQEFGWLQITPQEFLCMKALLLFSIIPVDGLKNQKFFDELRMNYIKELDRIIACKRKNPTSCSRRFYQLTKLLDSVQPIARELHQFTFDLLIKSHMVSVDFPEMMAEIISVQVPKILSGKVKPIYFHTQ

Row | Binding affinity [%] | Substance
1 | 54 | 1-Hydroxymethyl-12-(4-cyanophenyl)-1,12-dicarbacloso-dodecaborane
2 | 66 | 1-Hydroxy-12-(3-cyanophenyl)-1,12-dicarba-closo-dodecaborane
3 | 36 | 1-(3-Nitrophenyl)-1,12-dicarba-closo-dodecaborane
4 | 95 | 1-Hydroxymethyl-12-(3-cyanophenyl)-1,12-dicarbacloso-dodecaborane
5 | 60 | 1-Hydroxymethyl-7-(4-nitrophenyl)-1,7-dicarba-closododecaborane
6 | 75 | 1-Hydroxy-12-(3-nitrophenyl)-1,12-dicarba-closo-dodecaborane
7 | 39 | 1-(3-Hydroxypropyl)-12-(3-nitrophenyl)-1,12-dicarbacloso-dodecaborane

More lines, now with the values behind:

Row | Substance | Binding affinity [%]
8 | 1-Hydroxymethyl-7-(3-nitrophenyl)-1,7-dicarba-closododecaborane | 54
9 | 1-(3-Nitrophenyl)-1,12-dicarba-closo-dodecaborane-1-carboxylic Acid | 35
10 | 1-Hydroxy-12-(4-nitrophenyl)-1,12-dicarba-closo-dodecaborane | 53
11 | 1-Hydroxy-12-(4-cyanophenyl)-1,12-dicarba-closo-dodecaborane | 50
12 | 1-Hydroxymethyl-12-(3-nitrophenyl)-1,12-dicarba-closododecaborane | 97
13 | 1-Hydroxymethyl-12-(4-nitrophenyl)-1,12-dicarba-closodod caborane | 55
14 | 1-Methoxycarbonyl-12-(3-nitrophenyl)-1,12-dicarbacloso-dodecaborane | 18
15 | 1-(4-Nitrophenyl)-1,12-dicarba-closo-dodecaborane | 29
16 | 1-(4-Hydroxybutyl)-12-(3-nitrophenyl)-1,12-dicarbacloso-dodecaborane | 20
17 | 1-(2-Hydroxyethyl)-12-(3-nitrophenyl)-1,12-dicarbacloso-dodecaborane | 63
